Measurements reported in ChEMBL document CHEMBL5038599, “Identification of Thiazoyl Guanidine Derivatives as Novel Antifungal Agents Inhibiting Ergosterol Biosynthesis for Treatment of Invasive Fungal Infections” (J Med Chem, 2021).
Values after ≈ are worked out from the molar mass of the structure shown. Active and inactive are the calls of the source. The calls are words filed in the database; no cut-off is given here.

Experiments:
[1] = Metabolic stability in rat liver microsomes assessed as parent compound remaining at 0.5 uM incubated for 30 mins by LC/MS/MS analysis; format: ADME, Microsome; conditions: read-out: Stability
Outline: (§1)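 Compound at 0.5 μM was incubated with liver microsomes at 0.5 mg protein/mL at 37 °C. Buffer was 50 mM Tris-HCl pH 7.4 with 150 mM KCl, 10 mM MgCl2 and 1 mM NADPH. Reactions were stopped at 0 and 30 min with MeCN/MeOH 1:1. Percent remaining was taken from LC/MS/MS peak area ratio, in duplicate.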

[2] = Metabolic stability in human liver microsomes assessed as parent compound remaining at 0.5 uM incubated for 30 mins by LC/MS/MS analysis; format: ADME, Microsome; conditions: read-out: Stability; outline: as §1
[3] = test system: Aspergillus fumigatus; test: Antifungal activity against Aspergillus fumigatus ATCC 204305 assessed as inhibition of fungal growth incubated for 48 hrs in presence of 50% heat-inactivated bovine serum by broth microdilution method; format: functional; conditions: ATCC 204305, 48 h, in the assay text read “incubated for 48 hrs” for “incubated for 24 hrs”
Outline: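 Broth microdilution per CLSI M38-A2 with modifications. Conidia at about 1 × 10⁴ CFU/mL were grown for 48 h at 35 °C in YNB with 2% glucose and complete amino-acid mix, buffered to pH 7.0 with 50 mM MOPS. Medium was with or without 50% heat-inactivated bovine serum. MIC was the lowest concentration giving no visible growth.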

[4] = test system: Aspergillus fumigatus; test: Antifungal activity against Aspergillus fumigatus ATCC 204305 assessed as inhibition of fungal growth incubated for 48 hrs by broth microdilution method; conditions: ATCC 204305, 48 h
[5] = test system: Aspergillus fumigatus; test: Antifungal activity against Aspergillus fumigatus ATCC 204305 assessed as inhibition of fungal growth […] by broth microdilution method; format: functional
[6] = test system: Candida albicans; test: Antifungal activity against Candida albicans ATCC 90028 assessed as inhibition of fungal growth incubated for 24 hrs by broth microdilution method; format: functional
Outline: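 Yeast cells were adjusted to about 2 × 10³ CFU/mL and broth microdilution was run for 24 h at 35 °C. Medium was YNB with 2% glucose and complete amino-acid mix, buffered to pH 7.0 with 50 mM MOPS. MIC was the lowest concentration giving >50% growth reduction versus untreated control, read by optical density at 600 nm.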

[7] = test system: Aspergillus fumigatus; test: Antifungal activity against pan-azole resistant Aspergillus fumigatus SR47013 harbouring Cyp51A Y121F mutant assessed as inhibition of fungal growth incubated for 48 hrs by broth microdilution method; conditions: SR47013, 48 h
[8] = Volume of distribution at steady state in Sprague-Dawley rat at 0.5 mg/kg, iv measured upto 1440 mins by LC/MS/MS analysis; format: ADME, organism-based; conditions: in vivo, read-out: Vdss
[9] = test system: Mus musculus; test: In vivo antifungal activity against Aspergillus fumigatus infected in ICR mouse assessed as reduction in serum-galactomannan at 30 mg/kg, iv administered at 2 to 50 hrs post-inoculation and measured after 60 hrs by GM analysis; format: functional, organism-based
Outline: (§2)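 Male ICR mice (5 weeks) were immunosuppressed with intraperitoneal cyclophosphamide, 150 mg/kg on day −4 and 100 mg/kg on day −1. Mice were infected intravenously with about 1.5 × 10⁵ conidia in saline. Tail-vein dosing was at 2, 16, 21, 26, 40, 45 and 50 h, in 5% DMSO/5% Cremophor EL/4% glucose or 5% glucose. Samples were taken at 60 h, five mice per group, and analysed by Dunnett's test against untreated controls.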

[10] = test system: Mus musculus; test: In vivo antifungal activity against Aspergillus fumigatus infected in ICR mouse assessed as log reduction in fungal burden with 18S rRNA in kidney at 30 mg/kg, iv administered at 2 to 50 hrs post-inoculation and measured after 60 hrs by RT-qPCR analysis; format: functional; outline: as §2
[11] = Unbound fraction in Sprague-Dawley rat at 0.5 mg/kg, iv measured upto 1440 mins by LC/MS/MS analysis; format: ADME, organism-based; conditions: in vivo
[12] = Clearance in Sprague-Dawley rat at 0.5 mg/kg, iv measured upto 1440 mins by LC/MS/MS analysis; format: ADME, organism-based; conditions: in vivo
[13] = test system: Aspergillus fumigatus; test: Inhibition of Sterol methyl transferase in Aspergillus fumigatus ATCC 204305 assessed as accumulation of zymosterol at 0.5 ug/mL measured per 100 mg of mycelia by LC/MS analysis (Rvb= 0 nmol); conditions: dose 0.5 µg/ml
Outline: (§3)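 Conidia at 1 × 10⁴ CFU/mL were grown 24 h at 35 °C in YNB with 2% glucose and amino-acid mix, then compound was added and cultures ran a further 24 h. Mycelia were filtered and saponified in 25% ethanolic KOH at 85 °C for 1 h. Sterols were extracted into n-hexane, dried under N₂ at 40 °C and redissolved in acetone at 200 μL per 100 mg dry mycelium. Separation used a C18 column at 40 °C with an acetonitrile gradient.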

[14] = test system: Aspergillus fumigatus; test: Inhibition of Sterol methyl transferase in Aspergillus fumigatus ATCC 204305 assessed as accumulation of ergosterol at 0.5 ug/mL measured per 100 mg of mycelia by LC/MS analysis (Rvb= 144 nmol); conditions: dose 0.5 µg/ml; outline: as §3
[15] = test system: Aspergillus fumigatus; test: Inhibition of Sterol methyl transferase in Aspergillus fumigatus ATCC 204305 assessed as accumulation of eburicol at 0.5 ug/ml measured per 100 mg of mycelia by LC/MS analysis (Rvb= 0 nmol); conditions: dose 0.5 µg/ml; outline: as §3
[16] = test system: Aspergillus fumigatus; test: Inhibition of Sterol methyl transferase in Aspergillus fumigatus ATCC 204305 assessed as accumulation of lanosterol at 0.5 ug/mL measured per 100 mg of mycelia by LC/MS analysis (Rvb= 0 nmol); conditions: dose 0.5 µg/ml; outline: as §3
[17] = AUC in ICR mouse at 30 mg/kg, iv measured upto 360 mins by LC/MS/MS analysis; format: ADME, organism-based; set-up: route intravenous, dose 30 mg/kg, time <=360; conditions: in vivo
Outline: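 Male ICR mice, 6 weeks old. Dosed iv via tail vein at 30 mg/10 mL/kg (n = 3). The test agent was a solution in 5% DMSO, 5% Cremophor EL and 4% glucose; the reference azole was in 5% glucose. Blood (EDTA-2K plus heparin) was taken at 5, 30, 60, 180 and 360 min and spun to plasma. Proteins were precipitated with methanol before LC/MS/MS.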

Compound | remaining at 0.5 h, 0.5 µM [1] | remaining at 0.5 h, 0.5 µM [2] | MIC [4] | MIC50 [5] | MIC50 [6] | also measured
c1cc(-c2nc(-c3csc(N=C4NCCCN4)n3)cs2)ccn1 | 9% | 58% | 0.5 µg/mL (≈ 1.46 µM) |  |  | MIC50 [3]: 4 µg/mL
Cc1ccc(Oc2ccccc2-c2csc(Nc3ccccn3)n2)c(C)c1 |  |  |  | > 16 µg/mL | > 16 µg/mL | 
CC[C@@H]([C@H](C)O)n1ncn(-c2ccc(N3CCN(c4ccc(OC[C@@H]5CO[C@@](Cn6cncn6)(c6ccc(F)cc6F)C5)cc4)CC3)cc2)c1=O [POSACONAZOLE] |  |  | 0.063 µg/mL (≈ 0.0899 µM) |  |  | MIC50 [7]: 4 µg/mL (≈ 5.71 µM)
C[C@@H](c1nc(-c2ccc(C#N)cc2)cs1)[C@](O)(Cn1cncn1)c1cc(F)ccc1F [ISAVUCONAZOLE] |  |  | 0.25 µg/mL (≈ 0.571 µM) |  |  | MIC50 [7]: > 16 µg/mL
c1ccc(-c2nc(-c3csc(N=C4NCCCN4)n3)co2)cc1 |  |  |  | 16 µg/mL (≈ 49.2 µM) | 0.063 µg/mL (≈ 0.194 µM) | 
Oc1ccccc1-c1nc(-c2csc(N=C3NCCCN3)n2)cs1 | 38% | 30% | 0.5 µg/mL (≈ 1.4 µM) |  |  | MIC50 [3]: 8 µg/mL
Cc1ccc(Oc2ccccc2-c2csc(N)n2)c(C)c1 |  |  |  | > 16 µg/mL | 4 µg/mL (≈ 13.5 µM) | 
CS(=O)(=O)c1cccc(-c2nc(-c3csc(N=C4NCCCN4)n3)cs2)c1 | 47% | 85% | 4 µg/mL (≈ 9.53 µM) |  |  | MIC50 [3]: 16 µg/mL
c1ccc(-c2cccc(-c3csc(N=C4NCCCN4)n3)c2)cc1 |  |  |  | 1 µg/mL (≈ 2.99 µM) | < 0.063 µg/mL | 
Cc1ccc(Oc2ccccc2-c2csc(N(C)C)n2)c(C)c1 |  |  |  | > 16 µg/mL | > 16 µg/mL | 
CNC(=Nc1nc(-c2ccccc2Oc2ccc(C)cc2C)cs1)NC |  |  |  | > 16 µg/mL | > 16 µg/mL | 
Cc1ccc(Oc2ccccc2-c2csc(N=C3NCCCCN3)n2)c(C)c1 |  |  |  | > 16 µg/mL | 1 µg/mL (≈ 2.55 µM) | 
Cc1ccc(Oc2ccccc2-c2csc(N=C3NCCCN3)n2)c(C)c1 [ABAFUNGIN] | 0.2% | 64% |  | 2 µg/mL (≈ 5.28 µM) | < 0.063 µg/mL | MIC50 [7]: 2 µg/mL (≈ 5.28 µM); Vd [8]: 4.92 L/kg; Activity [9]: inactive; Activity [10]: inactive; fraction unbound at 24 h [11]: < 0.001; clearance [12]: 51.4 mL/min/kg
O=C(O)c1ccc(-c2nc(-c3csc(N=C4NCCCN4)n3)cs2)cc1 |  |  | > 16 µg/mL |  |  | 
C[C@@H](c1ncncc1F)[C@](O)(Cn1cncn1)c1ccc(F)cc1F [VORICONAZOLE] |  |  | 0.5 µg/mL (≈ 1.43 µM) |  |  | Activity [13]: 0 nmol; MIC50 [7]: > 16 µg/mL; Activity [14]: 99 nmol; Activity [15]: 34 nmol; Activity [16]: 1 nmol; AUC at 6 h [17]: 222 µg·h/mL; Activity [9]: inactive; Activity [10]: inactive
c1cncc(-c2nc(-c3csc(N=C4NCCCN4)n3)cs2)c1 | 19% | 78% | 0.5 µg/mL (≈ 1.46 µM) |  |  | MIC50 [3]: 2 µg/mL
Cc1ccc(Oc2ccccc2-c2cnc(N=C3NCCCN3)s2)c(C)c1 |  |  |  | > 16 µg/mL | > 16 µg/mL | 
Oc1ccc(-c2nc(-c3csc(N=C4NCCCN4)n3)cs2)cc1 | 53% | 86% | 2 µg/mL (≈ 5.59 µM) |  |  | MIC50 [3]: > 16 µg/mL
CCC(C)n1ncn(-c2ccc(N3CCN(c4ccc(OCC5COC(Cn6cncn6)(c6ccc(Cl)cc6Cl)O5)cc4)CC3)cc2)c1=O (configuration not stated) [ITRACONAZOLE] |  |  | 0.25 µg/mL (≈ 0.354 µM) |  |  | MIC50 [7]: > 16 µg/mL
Cc1ccc(Oc2ccccc2-c2csc(Nc3ncccn3)n2)c(C)c1 |  |  |  | > 16 µg/mL | > 16 µg/mL | 
Cc1ccc(Oc2ccccc2-c2csc(N=C3NCCN3)n2)c(C)c1 |  |  |  | > 16 µg/mL | 0.5 µg/mL (≈ 1.37 µM) | 
c1ccc(-c2nc(-c3csc(N=C4NCCCN4)n3)cs2)nc1 |  |  | 16 µg/mL (≈ 46.7 µM) |  |  | 
Cc1ccc(Oc2ccccc2-c2cccc(N=C3NCCCN3)n2)c(C)c1 |  |  |  | 4 µg/mL (≈ 10.7 µM) | 0.5 µg/mL (≈ 1.34 µM) | 
c1ccc(-c2cc(-c3csc(N=C4NCCCN4)n3)cs2)cc1 | 30% | 70% |  | 4 µg/mL (≈ 11.7 µM) | 0.063 µg/mL (≈ 0.185 µM) | 
Oc1cccc(-c2nc(-c3csc(N=C4NCCCN4)n3)cs2)c1 | 35% | 77% | 4 µg/mL (≈ 11.2 µM) |  |  | 
c1ccc(-n2ccc(-c3csc(N=C4NCCCN4)n3)n2)cc1 | 1.6% | 38% |  | > 16 µg/mL | 0.5 µg/mL (≈ 1.54 µM) | 
Cc1ccc(Oc2ccccc2-c2csc(/N=C3\NCCCN3C)n2)c(C)c1 |  |  |  | > 16 µg/mL | 8 µg/mL (≈ 20.4 µM) | 
c1ccc(-c2nc(-c3csc(N=C4NCCCN4)n3)cs2)cc1 | 31% | 83% |  | 0.5 µg/mL (≈ 1.46 µM) | < 0.063 µg/mL | Vd [8]: 7.25 L/kg; MIC50 [3]: 8 µg/mL; fraction unbound at 24 h [11]: 0.0104; clearance [12]: 33.1 mL/min/kg
Cc1ccc(Oc2ccccc2-c2nsc(N=C3NCCCN3)n2)c(C)c1 |  |  |  | > 16 µg/mL | > 16 µg/mL | 
